Consider one molecule from ChEMBL document CHEMBL4049387, “Combination of l-Carnitine with Lipophilic Linkage-Donating Gemcitabine Derivatives as Intestinal Novel Organic Cation Transporter 2-Targeting Oral Prodrugs” (J Med Chem, 2017).

In general, Tmax refers to the time at which the peak concentration occurs.

Data set [1] addresses T1, Organic cation/carnitine transporter 2 (Homo sapiens, UniProt O76082).
T1 sequence (O76082 whole entry): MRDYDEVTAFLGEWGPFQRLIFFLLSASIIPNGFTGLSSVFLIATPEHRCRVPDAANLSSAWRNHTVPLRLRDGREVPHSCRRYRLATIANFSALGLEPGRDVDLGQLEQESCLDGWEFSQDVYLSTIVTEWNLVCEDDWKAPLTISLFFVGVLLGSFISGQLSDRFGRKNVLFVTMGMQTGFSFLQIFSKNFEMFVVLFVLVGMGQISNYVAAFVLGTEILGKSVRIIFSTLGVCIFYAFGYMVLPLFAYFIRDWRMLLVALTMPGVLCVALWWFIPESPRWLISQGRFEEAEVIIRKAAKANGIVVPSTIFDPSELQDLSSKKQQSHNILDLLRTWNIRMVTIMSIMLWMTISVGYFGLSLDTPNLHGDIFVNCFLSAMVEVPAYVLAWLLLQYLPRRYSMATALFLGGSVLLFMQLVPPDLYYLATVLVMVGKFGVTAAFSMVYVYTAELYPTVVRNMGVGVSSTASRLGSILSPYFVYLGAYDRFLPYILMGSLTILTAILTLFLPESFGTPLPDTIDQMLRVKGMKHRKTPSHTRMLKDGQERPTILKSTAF
Kind of data set: Ratio of drug transport assessed as OCTN2 transporter mediated cell permeability in human Caco2 cells at 25 uM in absence of L-carnitine to drug transport assessed as OCTN2 transporter mediated cell permeability in human Caco2 cells at 25 uM in presence of L-carnitine. It is filed as ADME, cell-based. To be noted: caco-2, 25 µM. A digest of the protocol: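 Caco-2 cells seeded at 1.0×10^5 cells/well on 0.4 µm polycarbonate inserts, cultured 21 days in MEM; monolayers with TEER over 250 Ω·cm² used. Compound at 25 µM final in HBSS, added apically, with or without 100 µM L-carnitine, 37 °C. Basolateral samples taken at 15, 30, 45, 60, 90, 120 min. Analysed by UPLC-MS/MS to give Papp. Triplicate runs.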

Data set [2] deals with T2, Organic cation/carnitine transporter 2 (Rattus norvegicus, UniProt O70594).
T2 sequence (O70594 whole entry): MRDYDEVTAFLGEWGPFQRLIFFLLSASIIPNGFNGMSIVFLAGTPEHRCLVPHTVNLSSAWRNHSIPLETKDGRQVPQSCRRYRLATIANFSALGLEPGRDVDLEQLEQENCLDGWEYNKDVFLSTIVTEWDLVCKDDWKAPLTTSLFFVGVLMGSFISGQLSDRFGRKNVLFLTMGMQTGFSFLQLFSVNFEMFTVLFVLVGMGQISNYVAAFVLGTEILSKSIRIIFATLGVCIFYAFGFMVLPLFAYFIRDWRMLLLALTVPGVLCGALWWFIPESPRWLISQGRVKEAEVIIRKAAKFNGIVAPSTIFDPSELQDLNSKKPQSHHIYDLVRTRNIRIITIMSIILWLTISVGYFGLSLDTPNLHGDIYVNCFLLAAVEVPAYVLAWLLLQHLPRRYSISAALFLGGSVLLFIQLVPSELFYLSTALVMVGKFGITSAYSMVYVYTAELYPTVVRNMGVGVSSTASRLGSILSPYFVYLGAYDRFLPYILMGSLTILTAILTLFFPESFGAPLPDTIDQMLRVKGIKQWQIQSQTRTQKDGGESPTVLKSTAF
Kind of data set: Ratio of drug transport assessed as OCTN2 transporter mediated effective permeability in rat jejunum at 76 uM in absence of L-carnitine to drug transport assessed as OCTN2 transporter mediated effective permeability in rat jejunum at 76 uM in presence of L-carnitine. It is filed as ADME.

Data set [3] is described as follows: Terminal half-life in Wistar rat at 50 mg/kg, po administered as single dose by UPLC-MS/MS method. It is filed as ADME, organism-based. As to conditions: in vivo, read-out: beta t1/2 (converted); call rule not given here. The gist of the method: (§1)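 Wistar rats, six per group, single oral dose equivalent to 50 mg/kg gemcitabine; separate group given gemcitabine iv at 7.5 mg/kg. Oral sampling at 5, 10, 15, 30 min and 1, 2, 4, 6, 8, 12, 24 h; iv at 15, 30 min and 2, 4, 8, 12, 24 h. Blood into THU-pretreated heparinized tubes, centrifuged 3000 × g 15 min, plasma at -80 °C. Prodrug and gemcitabine quantified by UPLC-MS/MS. F = AUCpo×Div/AUCiv/Dpo×100%.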

A short description of data set [4]: Tmax in Wistar rat at 50 mg/kg, po administered as single dose by UPLC-MS/MS method. Type of data set: ADME, organism-based. To be noted: in vivo. A digest of the protocol:
as §1

Another data set relates to Heart. In words: Drug uptake in mouse heart at 102 mg/kg, po administered as single dose at 0.5 hrs post dose. Type of data set: ADME, organism-based. To be noted: in vivo. A digest of the protocol: (§2)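 Mice, three per time point, single oral dose of 102 mg/kg (equivalent to 50 mg/kg gemcitabine). Heart, liver, spleen, lung, kidney and brain collected at 0.16, 0.5 and 2 h, rinsed in saline. 0.3 g tissue homogenized 1 min in 1 mL saline, spun 13,000 rpm 4 °C 5 min. Gemcitabine measured in supernatant.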

In the next data set the test system is Spleen. Kind of data set: Drug uptake in mouse spleen at 102 mg/kg, po administered as single dose at 2 hrs post dose. Type of data set: ADME, organism-based. To be noted: in vivo. A digest of the protocol:
as §2

Data set [5] deals with Mus musculus. In words: Toxicity in Kunming mouse assessed as […] degeneration in hepatocytes at 102 mg/kg, po administered once daily for 14 days by hematoxylin/eosin staining based optical microscopic analysis. As to conditions: in vivo, 336 h. Type of data set: organism-based. A digest of the protocol: (§3)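 Kunming mice, four per group, dosed orally once daily for 14 days with 102 mg/kg or saline control; body weight recorded every other day. Heart, liver, spleen, lung and kidney fixed in 10% buffered formalin, paraffin-embedded, sectioned, stained with hematoxylin and eosin, and examined by optical microscopy.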

The subject of data set [6] is Mus musculus. Kind of data set: Toxicity in Kunming mouse assessed as inflammatory infiltrates in cardiac muscle at 102 mg/kg, po administered once daily for 14 days by hematoxylin/eosin staining based optical microscopic analysis. Type of data set: organism-based. To be noted: in vivo, 336 h. The gist of the method: as §3
The test system of data set [7] is Mus musculus. Kind of data set: Toxicity in Kunming mouse assessed as inflammatory infiltrates in lung at 102 mg/kg, po administered once daily for 14 days by hematoxylin/eosin staining based optical microscopic analysis. Type of data set: organism-based. To be noted: in vivo, 336 h. The gist of the method: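 Kunming mice, four per group, dosed orally once daily for 14 days with test article or physiological saline control, body weight recorded every other day. After sacrifice, heart, liver, spleen, lung and kidney were fixed at once in 10% buffered formalin, paraffin-embedded, sectioned, H&E stained and examined by optical microscopy for hydropic degeneration, inflammatory infiltrates and fibrosis.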

For data set [8], the system named is Mus musculus. Kind of data set: Toxicity in Kunming mouse assessed as inflammatory infiltrates in kidney at 102 mg/kg, po administered once daily for 14 days by hematoxylin/eosin staining based optical microscopic analysis. It is filed as organism-based. To be noted: in vivo, 336 h. The gist of the method:
as §3

The subject of data set [9] is Mus musculus. In words: Toxicity in Kunming mouse assessed as fibrosis in cardiac muscle at 102 mg/kg, po administered once daily for 14 days by hematoxylin/eosin staining based optical microscopic analysis. It is filed as organism-based. To be noted: in vivo, 336 h. The gist of the method: as §3
In data set [10] the test system is Mus musculus. In words: Toxicity in Kunming mouse assessed as fibrosis in hepatocytes at 102 mg/kg, po administered once daily for 14 days by hematoxylin/eosin staining based optical microscopic analysis. Type of data set: organism-based. As to conditions: in vivo, 336 h. A digest of the protocol:
as §3

For data set [11], the system named is Mus musculus. In words: Toxicity in Kunming mouse assessed as fibrosis in spleen at 102 mg/kg, po administered once daily for 14 days by hematoxylin/eosin staining based optical microscopic analysis. It is filed as organism-based. To be noted: in vivo, 336 h. A digest of the protocol:
as §3

Data set [12] has as its system Mus musculus. Kind of data set: Toxicity in Kunming mouse assessed as fibrosis in kidney at 102 mg/kg, po administered once daily for 14 days by hematoxylin/eosin staining based optical microscopic analysis. It is filed as organism-based. As to conditions: in vivo, 336 h. A digest of the protocol: as §3

With `C[N+](C)(C)CC(CC(=O)[O-])OC(=O)CCCCC(=O)Nc1ccn([C@@H]2O[C@H](CO)[C@@H](O)C2(F)F)c(=O)n1` (some centres undefined), the Ratio was 1.6 to 3.6 in data set [1] and 11 in data set [2]. Further, the half-life in data set [3] was 6.8 h. Moreover, in data set [4], the Tmax is 1.3 h. The Drug uptake result with Heart was “Active”; in the data set with Spleen, “Not Active”. In addition, the Activity result in the data set with Mus musculus [5], in the data set on Mus musculus [6], with Mus musculus [7], with Mus musculus [8], with Mus musculus [9] and with Mus musculus [10] was “Non-Toxic” in each case. Besides, the Activity result in the data set on Mus musculus [11] and in the data set on Mus musculus [12] was “Non-Toxic” in each case.
